Values after ≈ are worked out from the molar mass of the structure shown. Active and inactive are the calls of the source. No cut-off for these calls is given here.
Experiments:
Fusarium proliferatum [1] = experiment: Antimicrobial activity against Fusarium proliferatum at 0.3 uM after 72 hrs by microtiter assay; format: functional
Outline: (§1)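 96-well microdilution broth assay with conidia (3 × 10^5 conidia/mL, harvested from 7-day PDA cultures and filtered) against F. oxysporum, F. proliferatum and F. solani at 0.3, 3 and 30 µM. Plates were held at 24 ± 1 °C under a 12 h photoperiod. Growth was read at 620 nm at 24, 48 and 72 h and reported as percent inhibition from mean absorbance with standard error.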

Fusarium proliferatum [2] = experiment: Antimicrobial activity against Fusarium proliferatum at 3 uM after 48 hrs by microtiter assay; format: functional; outline: as §1
Fusarium proliferatum [3] = experiment: Antimicrobial activity against Fusarium proliferatum at 3 uM after 72 hrs by microtiter assay; format: functional; outline: as §1
Aspergillus fumigatus = experiment: Antimicrobial activity against Aspergillus fumigatus ATCC 90906; format: functional, organism-based
Cryptococcus neoformans = experiment: Antimicrobial activity against Cryptococcus neoformans ATCC 90113; format: functional, organism-based
Fusarium proliferatum [4] = experiment: Antimicrobial activity against Fusarium proliferatum at 0.3 uM after 48 hrs by microtiter assay; format: functional; outline: as §1
Candida albicans = experiment: Antimicrobial activity against Candida albicans ATCC 90028; format: functional, organism-based
Fusarium oxysporum [5] = experiment: Antimicrobial activity against Fusarium oxysporum at 0.3 uM after 48 hrs by microtiter assay; format: functional; outline: as §1
Fusarium oxysporum [6] = experiment: Antimicrobial activity against Fusarium oxysporum at 0.3 uM after 72 hrs by microtiter assay; format: functional; outline: as §1
Fusarium solani [7] = experiment: Antimicrobial activity against Fusarium solani at 0.3 uM after 48 hrs by microtiter assay; format: functional; outline: as §1
Fusarium solani [8] = experiment: Antimicrobial activity against Fusarium solani at 0.3 uM after 72 hrs by microtiter assay; format: functional; outline: as §1
Fusarium oxysporum [9] = experiment: Antimicrobial activity against Fusarium oxysporum at 3 uM after 48 hrs by microtiter assay; format: functional; outline: as §1
Fusarium oxysporum [10] = experiment: Antimicrobial activity against Fusarium oxysporum at 3 uM after 72 hrs by microtiter assay; format: functional; outline: as §1
Fusarium solani [11] = experiment: Antimicrobial activity against Fusarium solani at 3 uM after 48 hrs by microtiter assay; format: functional; outline: as §1
Fusarium solani [12] = experiment: Antimicrobial activity against Fusarium solani at 3 uM after 72 hrs by microtiter assay; format: functional; outline: as §1
Fusarium oxysporum [13] = experiment: Antimicrobial activity against Fusarium oxysporum at 30 uM after 48 hrs by microtiter assay; format: functional; outline: as §1
Fusarium oxysporum [14] = experiment: Antimicrobial activity against Fusarium oxysporum at 30 uM after 72 hrs by microtiter assay; format: functional; outline: as §1
Fusarium solani [15] = experiment: Antimicrobial activity against Fusarium solani at 30 uM after 48 hrs by microtiter assay; format: functional; outline: as §1
Fusarium solani [16] = experiment: Antimicrobial activity against Fusarium solani at 30 uM after 72 hrs by microtiter assay; format: functional; outline: as §1
Fusarium proliferatum [17] = experiment: Antimicrobial activity against Fusarium proliferatum at 30 uM after 48 hrs by microtiter assay; format: functional; outline: as §1
Fusarium proliferatum [18] = experiment: Antimicrobial activity against Fusarium proliferatum at 30 uM after 72 hrs by microtiter assay; format: functional; outline: as §1
Fusarium proliferatum [19] = experiment: Fungicidal activity against Fusarium proliferatum at 30 uM after 72 hrs by microtiter plate assay; format: functional, organism-based
Outline: (§2)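 After 72 h of microtiter broth exposure at 30 µM, 20 µL from each well was plated onto compound-free potato dextrose agar and incubated 3 days at 28 °C. No regrowth was scored fungicidal; regrowth was scored fungistatic.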

Fusarium solani [20] = experiment: Fungicidal activity against Fusarium solani at 30 uM after 72 hrs by microtiter assay; format: functional, organism-based; outline: as §2
Fusarium oxysporum [21] = experiment: Fungicidal activity against Fusarium oxysporum at 30 uM after 72 hrs by microtiter plate assay; format: functional, organism-based; outline: as §2
Escherichia coli = experiment: Antimicrobial activity against Escherichia coli; format: functional, organism-based
Staphylococcus aureus = experiment: Antimicrobial activity against methicillin-resistant Staphylococcus aureus; format: functional, organism-based
[22] = system: Mycobacterium intracellulare; experiment: Antimicrobial activity against Mycobacterium intracellular ATCC 23068; format: functional, organism-based
[23] = system: Mycobacterium tuberculosis; experiment: Antibacterial activity against Mycobacterium tuberculosis H37Rv at 16 ug/mL by micro plate alamar blue assay; format: functional
Outline: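 M. tuberculosis H37Rv ATCC 27294 grown in BACTEC 12B medium; microplate Alamar blue assay (MABA). Primary screen at a single concentration of 16 µg/mL, read as percent inhibition.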

SK-OV-3 = experiment: Cytotoxicity against human SK-OV3 cells; format: functional
Outline: (§3)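 NCI Developmental Therapeutics Program cell panel. GI50 is the concentration that reduces growth of treated cells to half that of untreated controls. TGI is the concentration that completely halts growth.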

ACHN = experiment: Cytotoxicity against human ACHN cells; format: functional; outline: as §3
PC-3 = experiment: Cytotoxicity against human PC3 cells; format: functional; outline: as §3
Hs-578T = experiment: Cytotoxicity against human HS578T cells; format: functional; outline: as §3
Leishmania donovani = experiment: Antiparasitic activity against Leishmania donovani; format: functional, organism-based
[24] = system: Mycobacterium tuberculosis; experiment: Antibacterial activity against Mycobacterium tuberculosis H37Rv by micro plate alamar blue assay; format: functional
A549 = experiment: Cytotoxicity against human A549 cells; format: functional; outline: as §3
NCI-H322M = experiment: Cytotoxicity against human NCI-H322M cells; format: functional; outline: as §3
RPMI-8226 = experiment: Cytotoxicity against human RPMI8226 cells; format: functional; outline: as §3
HCC 2998 = experiment: Cytotoxicity against human HCC2998 cells; format: functional; outline: as §3
HCT-15 = experiment: Cytotoxicity against human HCT15 cells; format: functional; outline: as §3
HT-29 = experiment: Cytotoxicity against human HT29 cells; format: functional; outline: as §3
KM12 = experiment: Cytotoxicity against human KM12 cells; format: functional; outline: as §3
SNB-75 = experiment: Cytotoxicity against human SNB75 cells; format: functional; outline: as §3
UACC-257 = experiment: Cytotoxicity against human UACC257 cells; format: functional; outline: as §3
Fusarium proliferatum [25] = experiment: Antifungal activity against Fusarium proliferatum at 20 ug/mL after 3 days by fluorescence assay; format: functional, organism-based
Outline: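 Fusarium proliferatum conidia in potato dextrose broth in a tube with the coumarin (DEAC)-labelled probe at 20 µg/mL, held at 24 ± 1 °C. Hyphae and mycelia were viewed at 4, 8, 16, 24, 48 and 72 h by light and epifluorescence microscopy at 400× and 1000×. Conidia were first checked for autofluorescence.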

C[C@@H]1[C@H](O)[C@@H](C)/C=C/C=C/C=C/C=C/C=C/C=C/C=C/[C@H](O[C@@H]2O[C@H](C)[C@@H](O)[C@H](N)[C@@H]2O)C[C@@H]2O[C@](O)(C[C@@H](O)C[C@@H](O)[C@H](O)CC[C@@H](O)C[C@@H](O)CC(=O)O[C@H]1C)C[C@H](O)[C@H]2C(=O)O [AMPHOTERICIN B]
inhibition at 0.3 µM (Fusarium proliferatum [1]): 0% | inhibition at 3 µM (Fusarium proliferatum [2]): 7.9% | inhibition at 3 µM (Fusarium proliferatum [3]): 0% | IC50 (Aspergillus fumigatus): 1320 nM | MFC (Aspergillus fumigatus): 2.5 µM (≈ 2.31 µg/mL) | MIC (Aspergillus fumigatus): 2.5 µM (≈ 2.31 µg/mL) | IC50 (Cryptococcus neoformans): 790 nM | MFC (Cryptococcus neoformans): 0.06 µM (≈ 0.0554 µg/mL) | MIC (Cryptococcus neoformans): 0.016 µM (≈ 0.0148 µg/mL) | inhibition at 0.3 µM (Fusarium proliferatum [4]): 0% | IC50 (Candida albicans): 250 nM | MFC (Candida albicans): 1.25 µM (≈ 1.16 µg/mL) | MIC (Candida albicans): 0.625 µM (≈ 0.578 µg/mL) | inhibition at 0.3 µM (Fusarium oxysporum [5]): 0% | inhibition at 0.3 µM (Fusarium oxysporum [6]): 0% | inhibition at 0.3 µM (Fusarium solani [7]): 0% | inhibition at 0.3 µM (Fusarium solani [8]): 0.1% | inhibition at 3 µM (Fusarium oxysporum [9]): 12.5% | inhibition at 3 µM (Fusarium oxysporum [10]): 0% | inhibition at 3 µM (Fusarium solani [11]): 18.1% | inhibition at 3 µM (Fusarium solani [12]): 0% | inhibition at 30 µM (Fusarium oxysporum [13]): 99.7% | inhibition at 30 µM (Fusarium oxysporum [14]): 87.1% | inhibition at 30 µM (Fusarium solani [15]): 100% | inhibition at 30 µM (Fusarium solani [16]): 98.1% | inhibition at 30 µM (Fusarium proliferatum [17]): 99.8% | inhibition at 30 µM (Fusarium proliferatum [18]): 79% | Activity (Fusarium proliferatum [19]): Active | Activity (Fusarium solani [20]): Active | Activity (Fusarium oxysporum [21]): Active

C/C=C(\NC(=O)[C@H](Cc1ccccc1)NC(=O)[C@H](NC(=O)[C@H](NC(=O)[C@H](NC(=O)[C@H](NC(=O)[C@H](CCCN)NC(=O)[C@H]1CCCN1C(=O)[C@@H](NC(=O)[C@H](NC(=O)[C@H](NC(=O)[C@@H](NC(=O)CCCC(C)C)C(C)C)[C@H](C)O)C(C)C)C(C)C)[C@@H](C)CC)[C@@H](C)O)[C@@H](C)CC)C(C)C)C(=O)N[C@H](C(=O)O)C(C)C
Activity (Escherichia coli): inactive | Activity (Staphylococcus aureus): inactive

CC(C)CCC[C@H]1CC(=O)N[C@H](Cc2c[nH]c3ccccc23)C(=O)N2CCC[C@H]2C(=O)N[C@@H](CCCNC(=N)N)C(=O)O1 [KAHALALIDE D]
IC50 (Aspergillus fumigatus): > 33600 nM | IC50 (Cryptococcus neoformans): > 33600 nM | Activity (Escherichia coli): inactive | Activity (Staphylococcus aureus): inactive | IC50 (Candida albicans): > 33600 nM | IC50 [22]: > 33600 nM | inhibition at 16 µg/mL [23]: 49%

C/C=C1\NC(=O)[C@H](Cc2ccccc2)NC(=O)[C@@H](C(C)C)NC(=O)[C@@H]([C@H](C)CC)NC(=O)[C@H](NC(=O)[C@H](NC(=O)[C@H](CCCN)NC(=O)[C@H]2CCCN2C(=O)[C@H](NC(=O)[C@@H](NC(=O)[C@@H](NC(=O)[C@H](NC(=O)CCCC(C)C)C(C)C)[C@@H](C)O)C(C)C)C(C)C)[C@H](C)CC)[C@H](C)OC(=O)[C@H](C(C)C)NC1=O [KAHALALIDE F]
GI50 (SK-OV-3): 191 nM | TGI (SK-OV-3): 355 nM | GI50 (ACHN): 1660 nM | TGI (ACHN): 3240 nM | GI50 (PC-3): 170 nM | TGI (PC-3): 324 nM | GI50 (Hs-578T): 162 nM | TGI (Hs-578T): 479 nM | inhibition at 0.3 µM (Fusarium proliferatum [1]): 0% | inhibition at 3 µM (Fusarium proliferatum [2]): 0% | inhibition at 3 µM (Fusarium proliferatum [3]): 0% | IC50 (Aspergillus fumigatus): 3210 nM | MFC (Aspergillus fumigatus): 20 µM (≈ 29.6 µg/mL) | MIC (Aspergillus fumigatus): 10 µM (≈ 14.8 µg/mL) | IC50 (Cryptococcus neoformans): 1530 nM | MFC (Cryptococcus neoformans): 5 µM (≈ 7.39 µg/mL) | MIC (Cryptococcus neoformans): 5 µM (≈ 7.39 µg/mL) | inhibition at 0.3 µM (Fusarium proliferatum [4]): 0% | Activity (Escherichia coli): inactive | Activity (Staphylococcus aureus): inactive | IC50 (Candida albicans): 3020 nM | MFC (Candida albicans): 20 µM (≈ 29.6 µg/mL) | MIC (Candida albicans): 10 µM (≈ 14.8 µg/mL) | IC50 [22]: > 20000 nM | MBC [22]: > 20 µM | MIC [22]: > 20 µM | IC50 (Leishmania donovani): 17 µg/mL (≈ 11.5 µM) | IC90 (Leishmania donovani): 34 µg/mL (≈ 23 µM) | inhibition at 16 µg/mL [23]: 67% | MIC [24]: > 16 µg/mL | inhibition at 0.3 µM (Fusarium oxysporum [5]): 0% | inhibition at 0.3 µM (Fusarium oxysporum [6]): 0% | inhibition at 0.3 µM (Fusarium solani [7]): 0% | inhibition at 0.3 µM (Fusarium solani [8]): 0% | inhibition at 3 µM (Fusarium oxysporum [9]): 0% | inhibition at 3 µM (Fusarium oxysporum [10]): 0% | inhibition at 3 µM (Fusarium solani [11]): 9.9% | inhibition at 3 µM (Fusarium solani [12]): 0% | inhibition at 30 µM (Fusarium oxysporum [13]): 100% | inhibition at 30 µM (Fusarium oxysporum [14]): 99.6% | inhibition at 30 µM (Fusarium solani [15]): 98.9% | inhibition at 30 µM (Fusarium solani [16]): 99.9% | GI50 (A549): 135 nM | TGI (A549): 302 nM | GI50 (NCI-H322M): 191 nM | TGI (NCI-H322M): 372 nM | GI50 (RPMI-8226): 1740 nM | TGI (RPMI-8226): 6920 nM | GI50 (HCC 2998): 288 nM | TGI (HCC 2998): 616 nM | GI50 (HCT-15): 269 nM | TGI (HCT-15): 741 nM | GI50 (HT-29): 162 nM | TGI (HT-29): 316 nM | GI50 (KM12): 182 nM | TGI (KM12): 363 nM | GI50 (SNB-75): 224 nM | TGI (SNB-75): 1900 nM | GI50 (UACC-257): 1020 nM | TGI (UACC-257): 2820 nM | inhibition at 30 µM (Fusarium proliferatum [17]): 99.8% | inhibition at 30 µM (Fusarium proliferatum [18]): 100% | Activity (Fusarium proliferatum [19]): Active | Activity (Fusarium solani [20]): Active | Activity (Fusarium proliferatum [25]): Active | Activity (Fusarium oxysporum [21]): Active

From ChEMBL document CHEMBL1148762, “Lysosome and HER3 (ErbB3) selective anticancer agent kahalalide F: semisynthetic modifications and antifungal lead-exploration studies” (J Med Chem, 2007)
